According to ChEMBL document CHEMBL2163301, “Substrates for efficient fluorometric screening employing the NAD-dependent sirtuin 5 lysine deacylase (KDAC) enzyme” (J Med Chem, 2012):
Where a name gives a salt, the structure may show the parent alone. The source made the active and inactive calls. The rule behind the calls is not given here. Where a SMILES comes first, the peptide text is derived from it. The star is where a group is joined. AMC = Cc1cc(=O)oc2cc(N*)ccc12; Tfa = O=C(C(F)(F)F)*

target: NAD-dependent protein deacylase sirtuin-6 (Homo sapiens) (UniProt Q8N6T7); test: Activity of human SIRT6 assessed as decrotonylation of compound at 50 uM after 1 hr by trypsin developer-based fluorescence assay
Sequence (Q8N6T7 whole entry, the tested form may be a part): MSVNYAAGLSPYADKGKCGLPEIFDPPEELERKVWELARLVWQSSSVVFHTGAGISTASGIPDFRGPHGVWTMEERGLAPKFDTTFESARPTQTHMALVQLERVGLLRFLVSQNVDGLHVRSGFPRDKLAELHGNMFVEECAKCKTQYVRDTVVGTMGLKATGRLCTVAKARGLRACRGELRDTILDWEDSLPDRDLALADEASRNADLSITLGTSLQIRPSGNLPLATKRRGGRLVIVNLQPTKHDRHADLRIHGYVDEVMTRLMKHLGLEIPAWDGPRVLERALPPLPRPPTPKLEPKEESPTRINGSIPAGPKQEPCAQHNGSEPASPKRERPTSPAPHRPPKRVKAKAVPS
Summary of the method: (§1)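 Recombinant sirtuin at 1 μg per 50 μL reaction, with SIRT1-GST fusion as the SIRT1 source. Fluorogenic substrate and NAD incubated in Tris-Cl buffer pH 8.0 with BSA (1 mg/mL) for 1 h at 37 °C. Developer with nicotinamide (2 mM) and trypsin (0.4 mg/mL) added, 15–30 min at room temperature. Fluorescence read at ex 360/em 460 nm and normalized to no-enzyme wells. At least two experiments in duplicate.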

Chain of NAD-dependent protein deacylase sirtuin-5, mitochondrial (Homo sapiens), Q9NXA8 (Q9NXA8 whole entry): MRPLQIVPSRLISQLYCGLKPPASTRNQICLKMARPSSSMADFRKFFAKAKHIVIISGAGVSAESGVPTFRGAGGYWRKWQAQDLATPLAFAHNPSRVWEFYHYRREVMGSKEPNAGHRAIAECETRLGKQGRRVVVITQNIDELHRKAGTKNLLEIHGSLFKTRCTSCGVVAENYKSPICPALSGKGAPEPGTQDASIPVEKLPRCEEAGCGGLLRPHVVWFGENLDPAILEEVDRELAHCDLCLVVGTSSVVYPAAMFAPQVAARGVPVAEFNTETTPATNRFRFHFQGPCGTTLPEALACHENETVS

| Compound | Activity |
| --- | --- |
| C/C=C/C(=O)NCCCC[C@H](NC(=O)CNC(=O)[C@H](CC(C)C)NC(C)=O)C(=O)Nc1ccc2c(C)cc(=O)oc2c1 | inactive |
| CC(=O)N[C@@H](CC(C)C)C(=O)NCC(=O)N[C@@H](CCCCNC(=O)C(F)(F)F)C(=O)Nc1ccc2c(C)cc(=O)oc2c1 (Ac-Leu-Gly-Lys(Tfa)-{AMC}) | inactive |

target: T1, NAD-dependent protein deacetylase sirtuin-2 (Homo sapiens) (UniProt Q8IXJ6); test: Activity of human SIRT2 assessed as decrotonylation of compound at 50 uM after 1 hr by trypsin developer-based fluorescence assay; summary of the method: as §1
T1 sequence (whole entry): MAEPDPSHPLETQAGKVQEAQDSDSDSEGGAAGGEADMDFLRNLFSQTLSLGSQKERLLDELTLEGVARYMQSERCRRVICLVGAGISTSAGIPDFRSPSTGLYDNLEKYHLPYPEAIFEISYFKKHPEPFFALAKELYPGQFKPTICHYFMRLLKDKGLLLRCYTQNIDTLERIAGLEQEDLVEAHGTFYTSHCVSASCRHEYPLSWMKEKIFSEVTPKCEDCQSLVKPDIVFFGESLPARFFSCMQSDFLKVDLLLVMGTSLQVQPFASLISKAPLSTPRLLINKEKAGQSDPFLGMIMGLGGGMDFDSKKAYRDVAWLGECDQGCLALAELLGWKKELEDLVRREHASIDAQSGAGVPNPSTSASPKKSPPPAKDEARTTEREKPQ

| Compound | Activity |
| --- | --- |
| C/C=C/C(=O)NCCCC[C@H](NC(=O)CNC(=O)[C@H](CC(C)C)NC(C)=O)C(=O)Nc1ccc2c(C)cc(=O)oc2c1 | inactive |
| CC(=O)N[C@@H](CC(C)C)C(=O)NCC(=O)N[C@@H](CCCCNC(=O)C(F)(F)F)C(=O)Nc1ccc2c(C)cc(=O)oc2c1 (Ac-Leu-Gly-Lys(Tfa)-{AMC}) | inactive |

target: NAD-dependent protein deacylase sirtuin-5, mitochondrial (Homo sapiens) (UniProt Q9NXA8); test: Activity of human SIRT5 assessed as decrotonylation of compound at 50 uM after 1 hr by trypsin developer-based fluorescence assay; summary of the method: as §1
Sequence (Q9NXA8 37-310 limits assumed): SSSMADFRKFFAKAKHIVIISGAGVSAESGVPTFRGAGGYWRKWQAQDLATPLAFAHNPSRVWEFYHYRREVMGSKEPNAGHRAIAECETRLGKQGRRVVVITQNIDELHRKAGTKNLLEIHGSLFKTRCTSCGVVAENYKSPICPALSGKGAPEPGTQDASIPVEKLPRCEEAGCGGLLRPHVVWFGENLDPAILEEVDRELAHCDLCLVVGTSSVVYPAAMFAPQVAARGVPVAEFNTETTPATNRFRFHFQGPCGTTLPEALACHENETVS

| Compound | Activity |
| --- | --- |
| C/C=C/C(=O)NCCCC[C@H](NC(=O)CNC(=O)[C@H](CC(C)C)NC(C)=O)C(=O)Nc1ccc2c(C)cc(=O)oc2c1 | inactive |
| CC(=O)N[C@@H](CC(C)C)C(=O)NCC(=O)N[C@@H](CCCCNC(=O)C(F)(F)F)C(=O)Nc1ccc2c(C)cc(=O)oc2c1 (Ac-Leu-Gly-Lys(Tfa)-{AMC}) | inactive |

target: T2, NAD-dependent protein deacetylase sirtuin-3, mitochondrial (Homo sapiens) (UniProt Q9NTG7); test: Activity of human SIRT3 assessed as decrotonylation of compound at 50 uM after 1 hr by trypsin developer-based fluorescence assay; summary of the method: as §1
T2 sequence (whole entry): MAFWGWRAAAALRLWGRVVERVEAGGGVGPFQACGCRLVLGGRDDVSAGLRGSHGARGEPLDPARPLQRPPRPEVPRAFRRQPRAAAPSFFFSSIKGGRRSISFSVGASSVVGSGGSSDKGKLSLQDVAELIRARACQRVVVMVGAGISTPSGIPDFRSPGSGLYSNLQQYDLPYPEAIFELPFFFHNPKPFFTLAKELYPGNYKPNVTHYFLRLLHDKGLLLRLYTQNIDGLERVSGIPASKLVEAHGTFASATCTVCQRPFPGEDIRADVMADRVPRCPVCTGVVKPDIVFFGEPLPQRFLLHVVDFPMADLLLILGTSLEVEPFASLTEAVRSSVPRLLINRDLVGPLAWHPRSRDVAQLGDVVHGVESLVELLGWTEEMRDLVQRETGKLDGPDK

| Compound | Activity |
| --- | --- |
| C/C=C/C(=O)NCCCC[C@H](NC(=O)CNC(=O)[C@H](CC(C)C)NC(C)=O)C(=O)Nc1ccc2c(C)cc(=O)oc2c1 | inactive |
| CC(=O)N[C@@H](CC(C)C)C(=O)NCC(=O)N[C@@H](CCCCNC(=O)C(F)(F)F)C(=O)Nc1ccc2c(C)cc(=O)oc2c1 (Ac-Leu-Gly-Lys(Tfa)-{AMC}) | inactive |

system: CC(=O)N[C@@H](CC(C)C)C(=O)NCC(=O)N[C@@H](CCCCNC(=O)CCC(=O)O)C(=O)Nc1ccc2c(C)cc(=O)oc2c1; test: (§2) Activity of human SIRT5 assessed as desuccinylation of compound after 1 hr by Michaelis-Menten plot analysis
Summary of the method: (§3)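 Recombinant human SIRT5 with fluorogenic succinyllysine-AMC substrate and NAD in Tris-Cl buffer pH 8.0 containing BSA, with in situ AMC release by Lys-C or trypsin developer. Fluorescence (ex 360/em 460 nm) read every 30 s for at least 30 min at 25 °C to give initial rates over a substrate concentration series. Km and Vmax from Michaelis-Menten fit; kcat from AMC standard curve and supplier enzyme concentration.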

| Compound | Km [µM] | Vmax [nM/s] | kcat [×10⁻² /s] |
| --- | --- | --- | --- |
| NAD-dependent protein deacylase sirtuin-5, mitochondrial (Homo sapiens), Q9NXA8 | 33 | 1.9 | 3 |

system: CC(=O)N[C@@H](CCCCNC(=O)CCC(=O)O)C(=O)Nc1ccc2c(C)cc(=O)oc2c1; test: as §2; summary of the method: as §3

| Compound | Km [µM] | Vmax [×10⁻⁴ µM/s] | kcat [×10⁻³ /s] |
| --- | --- | --- | --- |
| NAD-dependent protein deacylase sirtuin-5, mitochondrial (Homo sapiens), Q9NXA8 | 84 | 5.6 | 9 |

target: T3, NAD-dependent protein deacetylase sirtuin-1 (Homo sapiens) (UniProt Q96EB6); test: Activity of human SIRT1 assessed as decrotonylation of compound at 50 uM after 1 hr by trypsin developer-based fluorescence assay; summary of the method: as §1
T3 sequence (whole entry): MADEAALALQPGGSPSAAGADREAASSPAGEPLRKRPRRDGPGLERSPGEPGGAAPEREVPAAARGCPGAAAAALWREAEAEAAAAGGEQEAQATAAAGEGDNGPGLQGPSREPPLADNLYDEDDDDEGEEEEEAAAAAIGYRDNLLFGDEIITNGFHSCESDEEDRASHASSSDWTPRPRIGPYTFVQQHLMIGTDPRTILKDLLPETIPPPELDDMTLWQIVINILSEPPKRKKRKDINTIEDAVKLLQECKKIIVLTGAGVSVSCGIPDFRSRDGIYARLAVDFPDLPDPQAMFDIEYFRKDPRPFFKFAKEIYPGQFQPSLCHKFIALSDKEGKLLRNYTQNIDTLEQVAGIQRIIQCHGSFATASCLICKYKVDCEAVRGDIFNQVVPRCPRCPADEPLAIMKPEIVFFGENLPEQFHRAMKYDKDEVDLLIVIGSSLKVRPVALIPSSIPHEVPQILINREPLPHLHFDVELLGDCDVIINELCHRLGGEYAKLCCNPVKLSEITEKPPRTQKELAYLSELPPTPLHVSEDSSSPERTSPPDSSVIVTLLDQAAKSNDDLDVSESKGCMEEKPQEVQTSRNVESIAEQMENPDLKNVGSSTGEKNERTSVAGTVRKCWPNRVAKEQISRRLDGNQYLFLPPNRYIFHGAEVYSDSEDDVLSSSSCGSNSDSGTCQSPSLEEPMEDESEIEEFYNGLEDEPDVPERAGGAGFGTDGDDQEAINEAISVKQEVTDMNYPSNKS

| Compound | Activity |
| --- | --- |
| C/C=C/C(=O)NCCCC[C@H](NC(=O)CNC(=O)[C@H](CC(C)C)NC(C)=O)C(=O)Nc1ccc2c(C)cc(=O)oc2c1 | inactive |
| CC(=O)N[C@@H](CC(C)C)C(=O)NCC(=O)N[C@@H](CCCCNC(=O)C(F)(F)F)C(=O)Nc1ccc2c(C)cc(=O)oc2c1 (Ac-Leu-Gly-Lys(Tfa)-{AMC}) | Active |

system: CC(=O)N[C@@H](CC(C)C)C(=O)NCC(=O)N[C@@H](CCCCNC(=O)CCC(=O)O)C(=O)Nc1ccc2c(C)cc(=O)oc2c1; test: (§4) Ratio of Kcat to Km for human SIRT5 assessed as desuccinylation of compound after 1 hr by Michaelis-Menten plot analysis; summary of the method: as §3

| Compound | kcat/Km [×10² /s/M] |
| --- | --- |
| NAD-dependent protein deacylase sirtuin-5, mitochondrial (Homo sapiens), Q9NXA8 | 9.2 |

system: CC(=O)N[C@@H](CCCCNC(=O)CCC(=O)O)C(=O)Nc1ccc2c(C)cc(=O)oc2c1; test: as §4; summary of the method: as §3

| Compound | kcat/Km [×10² /s/M] |
| --- | --- |
| NAD-dependent protein deacylase sirtuin-5, mitochondrial (Homo sapiens), Q9NXA8 | 1.1 |
